Reference: ChEMBL document CHEMBL4316645, “Phenolic C-Glycosides and Aglycones from Marine-Derived Aspergillus sp. and Their Anti-Inflammatory Activities” (J Nat Prod, 2019)
The source made the active and inactive calls. The rule behind the calls is not given here.

Assays:
RAW264.7 [1] = experiment: Inhibition of LPS-induced nitric oxide production in mouse RAW264.7 cells preincubated for 2 hrs followed by LPS-stimulation and measured after 12 hrs by Griess assay; type: functional, cell-based
Procedure, shortened: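 RAW264.7 cells seeded at 2 × 10^5 cells/well and preincubated 24 h, then treated 2 h with test compounds from 40 to 0.5 μM, then stimulated with LPS (1 μg/mL) for 12 h. Supernatant spun at 16 000 rpm for 20 min, mixed with Griess reagent (0.1% naphthyl ethylenediamine dihydrochloride, 1% sulfanilamide, 2% phosphoric acid) for 10 min at rt, read at 540 nm. Means of three independent experiments.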

RAW264.7 [2] = experiment: Antiinflammatory activity in mouse RAW264.7 cells assessed as inhibition of LPS-induced IL-1beta production preincubated for 2 hrs followed by LPS-stimulation and measured after 12 hrs by ELISA; type: functional, cell-based
Procedure, shortened: (§1)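 Cells seeded at 2 × 10^5 cells/well and preincubated 24 h. They were pretreated 2 h with compound, then given LPS (1 μg/mL) for 12 h. IL-1β and IL-6 in the culture medium were measured by ELISA. Data are mean ± SD (n = 3), analysed by one-way ANOVA with Tukey's test against the LPS-only group.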

RAW264.7 [3] = experiment: Antiinflammatory activity in mouse RAW264.7 cells assessed as inhibition of LPS-induced COX2 expression at 5 to 10 uM preincubated for 2 hrs followed by LPS-stimulation and measured after 12 hrs by Western blot analysis; type: functional, cell-based
Procedure, shortened: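 After 2 h compound pretreatment and 12 h LPS (1 μg/mL), cells were lysed in 20 mM Tris HCl pH 7.4 with protease inhibitors, and protein was quantified. Lysates were run on SDS-PAGE, transferred to PVDF, and blocked in PBS/0.1% Tween 20/5% skim milk for 1 h at rt. Blots were probed overnight at 4 °C for COX-2 and β-actin, developed by chemiluminescence, and bands quantified by densitometry. Mean ± SD, n = 3.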

[4] = biological target: Transcription factor p65 (Mus musculus) (UniProt Q04207); experiment: Inhibition of NFkappaB p65 nuclear translocation in LPS-stimulated mouse RAW264.7 cells at 5 to 10 uM preincubated for 2 hrs followed by LPS-stimulation and measured after 12 hrs by DAPI staining based fluorescence microscopic analysis; type: cell-based
Chain of Transcription factor p65 (Mus musculus) (Q04207 whole entry): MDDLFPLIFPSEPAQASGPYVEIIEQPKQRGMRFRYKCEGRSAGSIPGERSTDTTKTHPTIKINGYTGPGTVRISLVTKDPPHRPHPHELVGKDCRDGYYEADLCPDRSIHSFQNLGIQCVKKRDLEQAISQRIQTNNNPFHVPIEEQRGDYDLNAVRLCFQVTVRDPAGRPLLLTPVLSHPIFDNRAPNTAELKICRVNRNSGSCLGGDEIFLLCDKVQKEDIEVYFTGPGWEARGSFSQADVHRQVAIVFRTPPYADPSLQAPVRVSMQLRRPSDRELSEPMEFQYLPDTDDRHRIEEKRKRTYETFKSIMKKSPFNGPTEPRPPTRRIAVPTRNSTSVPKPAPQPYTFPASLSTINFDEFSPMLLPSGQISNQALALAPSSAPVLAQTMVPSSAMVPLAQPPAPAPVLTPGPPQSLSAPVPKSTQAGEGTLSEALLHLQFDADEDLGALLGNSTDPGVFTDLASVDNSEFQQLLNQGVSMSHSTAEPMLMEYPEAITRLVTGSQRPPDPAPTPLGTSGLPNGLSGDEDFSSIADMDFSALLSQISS
Procedure, shortened: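 Cells were fixed in 4% paraformaldehyde for 20 min and permeabilized with 0.2% Triton X-100 for 30 min. After 5% BSA block for 1 h, they were given anti-p65 primary overnight at 4 °C, then Alexa Fluor 594 secondary (1:500) for 1 h at rt. DAPI (5 μg/mL) was applied 30 min at 37 °C. Imaging used fluorescence microscopy, ex/em 590/617 nm for p65 and 360/450 nm for DAPI.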

RAW264.7 [5] = experiment: Antiinflammatory activity in mouse RAW264.7 cells assessed as inhibition of LPS-induced IL-6 production preincubated for 2 hrs followed by LPS-stimulation and measured after 12 hrs by ELISA; type: functional, cell-based; procedure, shortened: as §1

SMILES	IC50 (RAW264.7 [1]) [µM]	other results
CCC/C=C\C=C\CCc1cc(O)c([C@@H]2O[C@H](CO)[C@@H](O)[C@H](O)[C@H]2O)c(O)c1C(=O)OC	14	–
CCC/C=C/C=C\CCc1cc(O)c([C@@H]2O[C@H](CO)[C@@H](O)[C@H](O)[C@H]2O)c(O)c1C(=O)OC	> 40	–
C/C=C/C=C/CCc1cc(O)c([C@@H]2O[C@H](CO)[C@@H](O)[C@H](O)[C@H]2O)c(O)c1C(=O)OC	> 40	–
CCC/C=C/C=C/CCc1cc(O)c([C@@H]2O[C@H](CO)[C@@H](O)[C@H](O)[C@H]2O)c(O)c1C(=O)OCC	15	–
CCC/C=C/C=C\CCc1cc(O)c([C@@H]2O[C@H](CO)[C@@H](O)[C@H](O)[C@H]2O)c(O)c1	> 40	–
CCC/C=C/C=C/CCc1cc(O)c([C@@H]2O[C@H](CO)[C@@H](O)[C@H](O)[C@H]2O)c(O)c1C(=O)OC	> 40	–
CC/C=C/C=C/CCc1cc(O)c([C@@H]2O[C@H](CO)[C@@H](O)[C@H](O)[C@H]2O)c(O)c1C(=O)OC	19	–
CCC/C=C/C=C/C1Cc2cc(O)cc(O)c2C(=O)O1 (configuration not stated)	17	–

Second part, led by results:

IC50 (RAW264.7 [1]) [µM]	SMILES	other results
28	CCC/C=C/C=C\CCc1cc(O)cc(O)c1	–
9.9	CCC/C=C/C=C/CCc1cc(O)cc(O)c1C(=O)O	–
> 40	CCC/C=C/C=C/CCc1cc(O)c([C@@H]2O[C@H](CO)[C@@H](O)[C@H](O)[C@H]2O)c(O)c1	–
30	CCC/C=C\C=C\CCc1cc(O)c([C@@H]2O[C@H](CO)[C@@H](O)[C@H](O)[C@H]2O)c(O)c1	–
6	CCC/C=C/C=C/CCc1cc(O)cc(O)c1	inhibition (RAW264.7 [2]): Dose-dependent effect; inhibition (RAW264.7 [3]): Active; inhibition [4]: Active; inhibition (RAW264.7 [5]): Dose-dependent effect
